Test results published in ChEMBL document CHEMBL1122634 (J Med Chem, 1984).

How the values were obtained:
Rattus norvegicus [1] = species: Rattus norvegicus; experiment: (§1) Tissue to blood ratio 10 min after injection of compound; format: functional
Method in brief: (§2)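 Immature female Fisher rats, about 50 g. […] Rats were killed at 10 min and tissue and blood radioactivity counted. Results are tissue-to-blood ratios, mean ± SD of five rats, compared between paired animals by paired Student's t test (p < 0.05 significant).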

Rattus norvegicus [2] = species: Rattus norvegicus; experiment: as §1; format: functional; method in brief: as §2; remark: listed apart in the source
Rattus norvegicus [3] = species: Rattus norvegicus; experiment: (§3) Tissue to blood ratio 10 min after injection of compound & Estradiol; format: functional; method in brief: as §2
Rattus norvegicus [4] = experiment: In vivo kidneys distribution of [11C]-labeled compound in Fisher rat 10 min after injection via caudal vein along with 18 ug of unlabeled estradiol.; format: ADME, organism-based, Kidney; conditions: iv
Method in brief: (§4)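 Immature female Fisher rats, 3-4 weeks old, about 50 g. Tracer was HPLC-purified, dried, redissolved in ethanol and diluted in saline. […] Animals were killed by cardiac puncture at 10 min and tissues counted. Values are % injected dose/g normalized to 100 g body weight, mean ± SD of five rats. Rats were paired (with/without carrier) and compared by paired Student's t test.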

Rattus norvegicus [5] = experiment: In vivo lung distribution of [11C]-labeled compound in Fisher rat 10 min after injection via caudal vein along with 18 ug of unlabeled estradiol.; format: ADME, organism-based; conditions: iv; method in brief: as §4
Rattus norvegicus [6] = experiment: In vivo muscle distribution of [11C]-labeled compound in Fisher rat 10 min after injection via caudal vein along with 18 ug of unlabeled estradiol.; format: ADME, organism-based, Muscle tissue; conditions: iv; method in brief: as §4
Rattus norvegicus [7] = experiment: In vivo uterus distribution of [11C]-labeled compound in Fisher rat 10 min after injection via caudal vein along with 18 ug of unlabeled estradiol.; format: ADME, organism-based; conditions: iv; method in brief: as §4
Rattus norvegicus [8] = species: Rattus norvegicus; experiment: as §1; format: functional; method in brief: as §2; remark: listed apart in the source
Rattus norvegicus [9] = experiment: In vivo adrenals distribution of [11C]-labeled compound in Fisher rat 10 min after injection via caudal vein.; format: ADME, organism-based, Adrenal gland; conditions: iv; method in brief: as §4
Rattus norvegicus [10] = experiment: In vivo liver distribution of [11C]-labeled compound in Fisher rat 10 min after injection via caudal vein along with 18 ug of unlabeled estradiol.; format: ADME, organism-based; conditions: iv; method in brief: as §4
Rattus norvegicus [11] = experiment: In vivo spleen distribution of [11C]-labeled compound in Fisher rat 10 min after injection via caudal vein along with 18 ug of unlabeled estradiol.; format: ADME, organism-based; conditions: iv; method in brief: as §4
Rattus norvegicus [12] = experiment: In vivo blood distribution of [11C]-labeled compound in Fisher rat 10 min after injection via caudal vein.; format: ADME, organism-based; conditions: iv; method in brief: as §4
Rattus norvegicus [13] = experiment: In vivo uterus distribution of [11C]-labeled compound in Fisher rat 10 min after injection via caudal vein.; format: ADME, organism-based; conditions: iv; method in brief: as §4
Rattus norvegicus [14] = species: Rattus norvegicus; experiment: as §3; format: functional; method in brief: as §2; remark: listed apart in the source
Rattus norvegicus [15] = experiment: In vivo muscle distribution of [11C]-labeled compound in Fisher rat 10 min after injection via caudal vein.; format: ADME, organism-based, Muscle tissue; conditions: iv; method in brief: as §4
Rattus norvegicus [16] = species: Rattus norvegicus; experiment: as §1; format: functional; method in brief: as §2; remark: listed apart in the source
Rattus norvegicus [17] = species: Rattus norvegicus; experiment: as §3; format: functional; method in brief: as §2; remark: listed apart in the source
Rattus norvegicus [18] = experiment: In vivo kidneys distribution of [11C]-labeled compound in Fisher rat 10 min after injection via caudal vein.; format: ADME, organism-based, Kidney; conditions: iv; method in brief: as §4
Rattus norvegicus [19] = species: Rattus norvegicus; experiment: as §3; format: functional; method in brief: as §2; remark: listed apart in the source
Rattus norvegicus [20] = experiment: In vivo blood distribution of [11C]-labeled compound in Fisher rat 10 min after injection via caudal vein along with 18 ug of unlabeled estradiol.; format: ADME, organism-based; conditions: iv; method in brief: as §4
Rattus norvegicus [21] = species: Rattus norvegicus; experiment: as §3; format: functional; method in brief: as §2; remark: listed apart in the source
Rattus norvegicus [22] = species: Rattus norvegicus; experiment: as §1; format: functional; method in brief: as §2; remark: listed apart in the source
Rattus norvegicus [23] = species: Rattus norvegicus; experiment: as §1; format: functional; method in brief: as §2; remark: listed apart in the source
Rattus norvegicus [24] = species: Rattus norvegicus; experiment: as §3; format: functional; method in brief: as §2; remark: listed apart in the source
Rattus norvegicus [25] = species: Rattus norvegicus; experiment: as §1; format: functional; method in brief: as §2; remark: listed apart in the source
Rattus norvegicus [26] = experiment: In vivo spleen distribution of [11C]-labeled compound in Fisher rat 10 min after injection via caudal vein.; format: ADME, organism-based; conditions: iv; method in brief: as §4
Rattus norvegicus [27] = species: Rattus norvegicus; experiment: as §1; format: functional; method in brief: as §2; remark: listed apart in the source
Rattus norvegicus [28] = experiment: In vivo adrenals distribution of [11C]-labeled compound in Fisher rat 10 min after injection via caudal vein along with 18 ug of unlabeled estradiol.; format: ADME, organism-based, Adrenal gland; conditions: iv; method in brief: as §4
Rattus norvegicus [29] = experiment: In vivo ovaries distribution of [11C]-labeled compound in Fisher rat 10 min after injection via caudal vein along with 18 ug of unlabeled estradiol.; format: ADME, organism-based, Female gonad; conditions: iv; method in brief: as §4
Rattus norvegicus [30] = species: Rattus norvegicus; experiment: as §3; format: functional; method in brief: as §2; remark: listed apart in the source
Rattus norvegicus [31] = experiment: In vivo ovaries distribution of [11C]-labeled compound in Fisher rat 10 min after injection via caudal vein.; format: ADME, organism-based, Female gonad; conditions: iv; method in brief: as §4
Rattus norvegicus [32] = species: Rattus norvegicus; experiment: as §3; format: functional; method in brief: as §2; remark: listed apart in the source
Rattus norvegicus [33] = experiment: In vivo lung distribution of [11C]-labeled compound in Fisher rat 10 min after injection via caudal vein.; format: ADME, organism-based; conditions: iv; method in brief: as §4
Rattus norvegicus [34] = experiment: In vivo liver distribution of [11C]-labeled compound in Fisher rat 10 min after injection via caudal vein.; format: ADME, organism-based; conditions: iv; method in brief: as §4
Rattus norvegicus [35] = species: Rattus norvegicus; experiment: as §3; format: functional; method in brief: as §2; remark: listed apart in the source
Rattus norvegicus [36] = species: Rattus norvegicus; experiment: as §3; format: functional; method in brief: as §2; remark: listed apart in the source
Rattus norvegicus [37] = species: Rattus norvegicus; experiment: as §3; format: functional; method in brief: as §2; remark: listed apart in the source
Rattus norvegicus [38] = species: Rattus norvegicus; experiment: as §1; format: functional; method in brief: as §2; remark: listed apart in the source
Rattus norvegicus [39] = species: Rattus norvegicus; experiment: as §3; format: functional; method in brief: as §2; remark: listed apart in the source
Rattus norvegicus [40] = species: Rattus norvegicus; experiment: as §3; format: functional; method in brief: as §2; remark: listed apart in the source
Rattus norvegicus [41] = species: Rattus norvegicus; experiment: as §3; format: functional; method in brief: as §2; remark: listed apart in the source
Rattus norvegicus [42] = species: Rattus norvegicus; experiment: as §1; format: functional; method in brief: as §2; remark: listed apart in the source
Rattus norvegicus [43] = species: Rattus norvegicus; experiment: as §1; format: functional; method in brief: as §2; remark: listed apart in the source
Rattus norvegicus [44] = species: Rattus norvegicus; experiment: as §1; format: functional; method in brief: as §2; remark: listed apart in the source
Rattus norvegicus [45] = species: Rattus norvegicus; experiment: as §1; format: functional; method in brief: as §2; remark: listed apart in the source
Rattus norvegicus [46] = species: Rattus norvegicus; experiment: as §1; format: functional; method in brief: as §2; remark: listed apart in the source
Rattus norvegicus [47] = species: Rattus norvegicus; experiment: as §3; format: functional; method in brief: as §2; remark: listed apart in the source
Rattus norvegicus [48] = species: Rattus norvegicus; experiment: as §1; format: functional; method in brief: as §2; remark: listed apart in the source

Injected dose/g (Rattus norvegicus [4])	Injected dose/g (Rattus norvegicus [5])	Injected dose/g (Rattus norvegicus [6])	Injected dose/g (Rattus norvegicus [7])	Injected dose/g (Rattus norvegicus [9])	Injected dose/g (Rattus norvegicus [10])	Injected dose/g (Rattus norvegicus [11])	Injected dose/g (Rattus norvegicus [12])	Injected dose/g (Rattus norvegicus [13])	Injected dose/g (Rattus norvegicus [15])	Injected dose/g (Rattus norvegicus [18])	Injected dose/g (Rattus norvegicus [20])	Injected dose/g (Rattus norvegicus [26])	Injected dose/g (Rattus norvegicus [28])	Injected dose/g (Rattus norvegicus [29])	Injected dose/g (Rattus norvegicus [31])	Injected dose/g (Rattus norvegicus [33])	Injected dose/g (Rattus norvegicus [34])	SMILES	further results
5.1%	2.1%	1.3%	6.2%	6.5%	7.8%	1.6%	0.81%	5%	1.1%	2.9%	1.3%	2.4%	5.3%	3.5%	2.5%	2.1%	8.5%	CCOC(=O)NCCOc1ccc(C(CC)C(CC)c2ccc(O)cc2)cc1 (stereo not drawn)	Tissue/Blood ratio (Rattus norvegicus [1]): 1.2; Tissue/Blood ratio (Rattus norvegicus [2]): 8; Tissue/Blood ratio (Rattus norvegicus [3]): 2.8; Tissue/Blood ratio (Rattus norvegicus [8]): 2.4; Tissue/Blood ratio (Rattus norvegicus [14]): 3.1; Tissue/Blood ratio (Rattus norvegicus [16]): 9; Tissue/Blood ratio (Rattus norvegicus [17]): 5.4; Tissue/Blood ratio (Rattus norvegicus [19]): 1.9; Tissue/Blood ratio (Rattus norvegicus [21]): 9.4; Tissue/Blood ratio (Rattus norvegicus [22]): 3.7; Tissue/Blood ratio (Rattus norvegicus [23]): 3; Tissue/Blood ratio (Rattus norvegicus [24]): 1.3; Tissue/Blood ratio (Rattus norvegicus [25]): 2.5; Tissue/Blood ratio (Rattus norvegicus [27]): 6.3; Tissue/Blood ratio (Rattus norvegicus [30]): 2.5; Tissue/Blood ratio (Rattus norvegicus [32]): 3.3
6.1%	5.1%	3.2%	7.8%	14.3%	12.8%	3.6%	0.9%	4.5%	1.6%	4.2%	1.3%	2.3%	21.6%	7.4%	6.5%	3.1%	9.4%	CCOC(=O)NC1CC[C@H]2[C@@H]3CCc4cc(O)ccc4[C@H]3CC[C@]12C (stereo partly drawn)	Ratio (Rattus norvegicus [35]): 1.8; Ratio (Rattus norvegicus [36]): 9.1; Ratio (Rattus norvegicus [37]): 2.7; Ratio (Rattus norvegicus [8]): 3.7; Ratio (Rattus norvegicus [38]): 9.4; Ratio (Rattus norvegicus [39]): 6; Ratio (Rattus norvegicus [40]): 4.3; Ratio (Rattus norvegicus [41]): 6.2; Ratio (Rattus norvegicus [42]): 5.5; Ratio (Rattus norvegicus [43]): 4.8; Ratio (Rattus norvegicus [44]): 1.4; Ratio (Rattus norvegicus [45]): 9.1; Ratio (Rattus norvegicus [30]): 3.7; Ratio (Rattus norvegicus [46]): 18; Ratio (Rattus norvegicus [47]): 14.9; Ratio (Rattus norvegicus [48]): 2.8
